Assay results from different studies.
Compare with care: the assays were run in different laboratories.
Target: Adenosine receptor A3 (ADORA3, Homo sapiens, UniProt P0DMS8)
Sequence (P0DMS8 1-318, as in one of the studies): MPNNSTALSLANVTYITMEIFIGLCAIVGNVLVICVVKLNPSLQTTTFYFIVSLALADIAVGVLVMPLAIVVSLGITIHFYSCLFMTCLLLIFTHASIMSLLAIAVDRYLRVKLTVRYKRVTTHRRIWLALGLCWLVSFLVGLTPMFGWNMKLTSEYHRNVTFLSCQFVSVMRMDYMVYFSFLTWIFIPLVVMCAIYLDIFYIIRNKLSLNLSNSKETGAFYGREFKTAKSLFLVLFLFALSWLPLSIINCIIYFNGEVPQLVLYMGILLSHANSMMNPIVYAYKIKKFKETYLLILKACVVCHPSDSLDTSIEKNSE

Structure (SMILES) | effect on | mode | technique | cell line | concentration | measurement | result
O=C(Nc1cccnn1)N1CCN([C@@H]2CCOc3cc(C(F)(F)F)ccc32)CC1 | ligand displacement | – | – | – | 20 µM | inhibition | 25%
CC(C)Cn1cnc2c(N)nc3ccccc3c21 | ligand displacement | – | radioligand | – | 10 µM | inhibition | 16%
CCN(CC)CCCC[C@H](NC(=O)[C@H](CC(C)C)NC(=O)[C@H](C)NC(=O)[C@H](Cc1ccccc1)NC(=O)c1ccc(C(C)(C)C)cc1)C(=O)N[C@@H](CO)C(=O)OC | ligand displacement | – | radioligand | – | 10 µM | remaining binding | 96.9%
COCCN(CCOC)C(=O)[C@@]12C[C@@H]1[C@@H](n1cnc3c(N)nc(Cl)nc31)[C@H](O)[C@@H]2O | ligand displacement | – | radioligand | – | 10 µM | inhibition | 51%
c1ccc(C(NCCNC(c2ccccc2)c2ccccc2)c2ccccc2)cc1 | cell-free assay | – | – | – | 10 µM | inhibition | 70%
COc1ccc(S(=O)(=O)N2CCCCC2)cc1C | ligand displacement | – | radioligand | – | 10 µM | inhibition | < 30%
CC(C)N1CCC[C@H]1CNC(=O)c1cn(C2CCCC2)c(=O)c2c1c1ccccc1n2C | ligand displacement | – | radioligand | – | 10 µM | inhibition | 14%
CCNC(=O)[C@H]1O[C@@H](n2cnc3c(N)ncnc32)[C@H](O)[C@@H]1O | β-arrestin recruitment | agonist | – | HEK-293T | – | Emax | 99.5%
CCCCSC[C@@]12C[C@@H]1[C@@H](n1cnc3c(NC(C4CCCC4)C4CCCC4)nc(Cl)nc31)[C@H](O)[C@@H]2O | ligand displacement | – | radioligand | – | 10 µM | inhibition | 33%
C[C@H](C(=O)N[C@H]1COc2ccccc2[C@@H]1S(C)(=O)=O)c1ccc(F)cc1 | cell-free assay | – | – | – | 10 µM | inhibition | 11%
CN(CCN1CCC(OC(=O)Nc2ccccc2-c2ccccc2)CC1)C(=O)c1ccc(CN2CCC(C(N)=O)CC2)cc1 | ligand displacement | – | radioligand | – | 1 µM | inhibition | -12%
CCOC(=O)[C@@]12C[C@@H]1[C@@H](n1cnc3c(N[C@H](C4CCC4)C4CC4)nc(I)nc31)[C@H](O)[C@@H]2O | ligand displacement | – | radioligand | – | 10 µM | inhibition | 88%
COCc1c(-c2cc3cc(C)cc(OC)c3s2)c2c(N)ncnn2c1CN1CCNC(=O)C1 | ligand displacement | – | radioligand | – | 10 µM | inhibition | 39%
